In brackets after ≈: the same amount, converted by molar mass. Activity calls are given as the source filed them. No cut-off for these calls is given here.
How the values were obtained:
Streptococcus pneumoniae [1] = assay: Antibacterial activity against Streptococcus pneumoniae serotype 3; format: functional
Outline: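 MIC by gradient-strip diffusion (Etest) on blood agar plates inoculated with the study's serotype 3 clinical isolate, run per manufacturer's recommendations. Reference strain ATCC 49619 was tested in parallel. Result read as MIC in mg/liter.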

Streptococcus pneumoniae [2] = assay: Antibacterial activity against Streptococcus pneumoniae ATCC 49619; format: functional
Outline: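 MIC by antibiotic gradient strip (Etest) on blood agar plates inoculated with the strain, per manufacturer's recommendations; reference strain tested in parallel with the serotype 3 clinical isolate.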

Rattus norvegicus [3] = assay: Effect on TNFalpha level in Streptococcus pneumoniae infected Wistar rat CSF at 100 mg/kg, sc after 2 to 6 hrs y ELISA; format: functional; conditions: route subcutaneous
Outline: (§1)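 Infant Wistar rats (11 days old) infected intracisternally with S. pneumoniae serotype 3 (1.3 × 104 ± 0.5 × 10^4 CFU). Single s.c. antibiotic dose given 18 h post-infection. CSF sampled by intracisternal puncture 2 and 6 h after dosing and at 24 h post-infection. Samples spun 5 min at 13,000 rpm, 4°C to remove bacteria and leukocytes, diluted 20-fold, then assayed for rat TNF-α by ELISA (detection limit <5 pg/ml).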

Rattus norvegicus [4] = assay: Decrease on TNFalpha level in Streptococcus pneumoniae infected Wistar rat CSF at 100 mg/kg, sc after 24 hrs by ELISA; format: functional; conditions: route subcutaneous; outline: as §1
Streptococcus pneumoniae [5] = assay: Antimicrobial activity against Streptococcus pneumoniae infected Wistar rat CSF assessed as decrease in bacterial titer at 100 mg/kg, sc after 2 hrs; format: functional; conditions: route subcutaneous
Outline: (§2)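 Eleven-day-old Wistar rats infected intracisternally with 1.3 × 104 ± 0.5 × 10^4 CFU of S. pneumoniae serotype 3 clinical isolate in 10 μl saline. Single s.c. antibiotic dose started 18 h post-infection. CSF taken by cisterna magna puncture before therapy and at 20 h and 24 h post-infection. CFU counted by plating serial dilutions of 10 μl CSF on blood agar (detection limit 10^3 CFU/ml).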

Streptococcus pneumoniae [6] = assay: Antimicrobial activity against Streptococcus pneumoniae infected Wistar rat CSF assessed as decrease in bacterial titer at 50 mg/kg, sc after 2 hrs; format: functional; conditions: route subcutaneous; outline: as §2
Rattus norvegicus [7] = assay: Effect on TNFalpha level in Streptococcus pneumoniae infected Wistar rat CSF at 50 mg/kg, sc after 2 to 6 hrs y ELISA; format: functional; conditions: route subcutaneous; outline: as §1
Rattus norvegicus [8] = assay: Decrease in TNFalpha level in Streptococcus pneumoniae infected Wistar rat CSF at 50 mg/kg, sc after 24 hrs by ELISA; format: functional; conditions: route subcutaneous; outline: as §1
Streptococcus pneumoniae [9] = assay: Effect on Streptococcus pneumoniae infection induced elevation of MMP9 level in Wistar rat CSF assessed as MMP-9/MMP-2 index at 50 mg/kg, sc after 20 hrs by gel zymography; format: functional; conditions: route subcutaneous
Outline: (§3)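 Intracisternally infected 11-day-old Wistar rats (S. pneumoniae serotype 3) dosed s.c. from 18 h. CSF sampled at 20, 24 or 40 h post-infection. 3 μl CSF run on nonreducing 10% SDS-PAGE containing 1% gelatin. Gels washed 1 h in 2.5% Triton X-100, incubated 18 h at 37°C (50 mM NaCl, 10 mM CaCl2, 50 mM Tris, pH 7.6), Coomassie stained. Lysis zones at 92 and 72 kDa measured by densitometry and reported as MMP-9/MMP-2 ratio. Uninfected saline-injected rats served as controls.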

Streptococcus pneumoniae [10] = assay: Effect on Streptococcus pneumoniae infection induced elevation of MMP9 level in Wistar rat CSF assessed as MMP-9/MMP-2 index at 50 mg/kg, sc after 24 hrs by gel zymography; format: functional; conditions: route subcutaneous; outline: as §3
Streptococcus pneumoniae [11] = assay: Effect on Streptococcus pneumoniae infection induced elevation of MMP9 level in Wistar rat CSF assessed as MMP-9/MMP-2 index at 50 mg/kg, sc after 40 hrs by gel zymography; format: functional; conditions: route subcutaneous; outline: as §3
Streptococcus pneumoniae [12] = assay: Effect on Streptococcus pneumoniae infection induced brain injury in Wistar rat hippocampal dentate gyrus assessed as number of apoptotic cells at 50 mg/kg, sc after 24 hrs; format: functional; conditions: route subcutaneous
Outline: (§4)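 Following intracisternal pneumococcal infection and s.c. dosing from 18 h, brains were taken at 20, 24 or 40 h after PFA perfusion. Cells with fragmented bodies or condensed nuclei were counted blind in three ×400 fields in each of the four dentate gyrus blades. Counts averaged over twelve coronal sections per animal. Uninfected rats served as controls.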

Streptococcus pneumoniae [13] = assay: Effect on Streptococcus pneumoniae infection induced brain injury in Wistar rat hippocampal dentate gyrus assessed as number of apoptotic cells at 50 mg/kg, sc after 40 hrs; format: functional; conditions: route subcutaneous; outline: as §4
Streptococcus pneumoniae [14] = assay: Antimicrobial activity against Streptococcus pneumoniae infected Wistar rat CSF assessed as decrease in bacterial titer at 50 mg/kg, sc after 6 hrs; format: functional, organism-based; set-up: dose 50 mg/kg; outline: as §2
Streptococcus pneumoniae [15] = assay: Effect on Streptococcus pneumoniae infection induced brain injury in Wistar rat hippocampal dentate gyrus assessed as number of apoptotic cells at 50 mg/kg, sc after 20 hrs; format: functional; conditions: route subcutaneous; outline: as §4

Row | SMILES | MIC (Streptococcus pneumoniae [1]) | MIC (Streptococcus pneumoniae [2]) | Activity (Rattus norvegicus [3]) | Activity (Rattus norvegicus [4]) | Log10 cfu (Streptococcus pneumoniae [5]) | Log10 cfu (Streptococcus pneumoniae [6]) | Activity (Rattus norvegicus [7]) | Activity (Rattus norvegicus [8]) | Ratio (Streptococcus pneumoniae [9]) | Ratio (Streptococcus pneumoniae [10]) | Ratio (Streptococcus pneumoniae [11]) | Activity (Streptococcus pneumoniae [12]) | Activity (Streptococcus pneumoniae [13]) | Activity (Streptococcus pneumoniae [14]) | Activity (Streptococcus pneumoniae [15])
1 | CO/N=C(\C(=O)N[C@@H]1C(=O)N2C(C(=O)O)=C(CSc3nc(=O)c(O)nn3C)CS[C@H]12)c1csc(N)n1 [CEFTRIAXONE] | 0.023 µg/mL (≈ 0.0415 µM) | 0.094 µg/mL (≈ 0.169 µM) | 4578 pg/mL | 249 pg/mL | 6.3 /ml | – | – | – | – | – | – | – | – | – | –
2 | CCCCCCCCCC(=O)N[C@@H](Cc1c[nH]c2ccccc12)C(=O)N[C@H](CC(N)=O)C(=O)N[C@@H](CC(=O)O)C(=O)N[C@@H]1C(=O)NCC(=O)N[C@@H](CCCN)C(=O)N[C@@H](CC(=O)O)C(=O)N[C@H](C)C(=O)N[C@@H](CC(=O)O)C(=O)NCC(=O)N[C@H](CO)C(=O)N[C@@H]([C@H](C)CC(=O)O)C(=O)N[C@@H](CC(=O)c2ccccc2N)C(=O)O[C@@H]1C | 0.25 µg/mL (≈ 0.154 µM) | 0.38 µg/mL (≈ 0.234 µM) | – | – | – | 3.6 /ml | 3059 pg/mL | 352 pg/mL | 1.6 | 1.2 | 0.6 | 14.9% | 6.1% | Active | 5.5%

— ChEMBL document CHEMBL1143818, “Prevention of brain injury by the nonbacteriolytic antibiotic daptomycin in experimental pneumococcal meningitis” (2007)
